The results in this text go back to ChEMBL document CHEMBL4118168, “Synthesis and structure-activity relationship studies of MI-2 analogues as MALT1 inhibitors” (Bioorg Med Chem, 2018).

Structures are written as SMILES. Active and inactive are the calls of the source. The calls are words filed in the database; no cut-off is given here.

In one experiment the test system is Toledo. The experiment can be described thus: Antiproliferative activity against human Toledo cells after 48 hrs by CCK8 assay. The format is functional, cell-based.
Consider `COCCOc1nc(-c2ccc(Cl)cc2)n(-c2ccc(NC(=O)CCl)cc2)n1`, for which inhibition was half-maximal at 1720 nM (IC50).

The molecule `O=C(CCl)Nc1ccc(-n2nc(OCCN3CCOCC3)nc2-c2ccc(Cl)c(Cl)c2)cc1` returned an IC50 of 470 nM.

With `COCCOc1nc(-c2ccc(Cl)c(Cl)c2)n(-c2ccc(NC(=O)CCl)cc2)n1`, half-maximal inhibition (IC50) required 800 nM.

Molecule `O=C(CCl)Nc1ccc(-n2nc(OCCc3cn(-c4ccccc4)nn3)nc2-c2ccc(Cl)c(Cl)c2)cc1` registered an IC50 of 380 nM.

Another experiment deals with T1, Mucosa-associated lymphoid tissue lymphoma translocation protein 1 (Homo sapiens) (UniProt Q9UDY8).
T1 sequence (whole entry): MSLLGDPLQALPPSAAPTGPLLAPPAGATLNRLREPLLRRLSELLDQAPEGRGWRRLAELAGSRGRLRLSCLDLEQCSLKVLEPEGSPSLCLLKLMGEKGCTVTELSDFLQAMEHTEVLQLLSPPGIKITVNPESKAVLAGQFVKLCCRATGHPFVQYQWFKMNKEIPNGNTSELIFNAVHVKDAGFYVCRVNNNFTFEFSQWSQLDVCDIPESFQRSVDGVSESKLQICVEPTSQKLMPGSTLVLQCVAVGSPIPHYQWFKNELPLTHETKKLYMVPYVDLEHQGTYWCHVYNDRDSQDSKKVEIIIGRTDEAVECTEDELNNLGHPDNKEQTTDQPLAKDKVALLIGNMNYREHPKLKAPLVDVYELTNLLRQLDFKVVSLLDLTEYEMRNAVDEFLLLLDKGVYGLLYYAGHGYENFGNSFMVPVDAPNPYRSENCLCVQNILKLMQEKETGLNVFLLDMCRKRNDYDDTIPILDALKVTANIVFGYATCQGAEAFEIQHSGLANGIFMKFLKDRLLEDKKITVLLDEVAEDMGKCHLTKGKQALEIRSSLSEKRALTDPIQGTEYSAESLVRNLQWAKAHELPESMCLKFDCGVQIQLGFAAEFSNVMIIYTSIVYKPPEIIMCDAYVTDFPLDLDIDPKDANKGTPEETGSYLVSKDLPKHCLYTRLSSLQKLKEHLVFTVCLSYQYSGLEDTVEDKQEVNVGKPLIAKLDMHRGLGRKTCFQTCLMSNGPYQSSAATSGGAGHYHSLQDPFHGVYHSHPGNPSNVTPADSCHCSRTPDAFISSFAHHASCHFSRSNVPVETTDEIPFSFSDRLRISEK
The experiment is described as follows: Inhibition of MALT1 in PMA/ionomycin-stimulated human Jurkat T cells assessed as reduction in RelB cleavage at 2 uM pretreated for 4 hrs followed by 1 hr incubation with protease inhibitor MG132 and subsequent PMA/ionomycin-stimulation measured after 1 hr by Western blot analysis. Format: cell-based. The essentials: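 Jurkat T cells in RPMI 1640 with 10% FBS, seeded at 9×10^5 cells/well, treated with compound or DMSO for 4 h, then 1 h with MG132 (10 μM), then stimulated with PMA. RelB cleavage as the read-out of MALT1 activity, detected by Western blot.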
`COCCOc1nc(-c2ccc(NC(=O)CCl)cc2)n(-c2ccc(Cl)c(Cl)c2)n1`: the inhibition result is “Active”.

As for `COCC(C)Oc1nc(-c2ccc(Cl)c(Cl)c2)n(-c2ccc(NC(=O)CCl)cc2)n1` (stereo not given), the inhibition entry is “Active”.

Turning to `O=C(CCl)Nc1ccc(-n2nc(OCC(O)CO)nc2-c2ccc(Cl)c(Cl)c2)cc1` (stereo not given), the inhibition result was “Active”.

`O=C(CCl)Nc1ccc(-n2nc(OCCCO)nc2-c2ccc(Cl)c(Cl)c2)cc1`: the inhibition result was “Active”.

Turning to `COCCOCCOc1nc(-c2ccc(Cl)c(Cl)c2)n(-c2ccc(NC(=O)CCl)cc2)n1`, the inhibition result was “Active”.

For the molecule `O=C(CCl)Nc1ccc(-n2nc(OCCc3cn(-c4ccccc4)nn3)nc2-c2ccc(Cl)c(Cl)c2)cc1`, the inhibition entry is “Active”.
